Calls of active or inactive are those of the source. The calls are words filed in the database; no cut-off is given here.
How the values were obtained:
[1] = biological target: Mitogen-activated protein kinase kinase kinase 20 (Homo sapiens, UniProt Q9NYL2); test: Inhibition of ZAK in human HeLa cells lysate pre incubated for 15 mins followed by ATP acyl phosphate probe addition and measured after 10 mins by LC-MS/MS analysis; format: subcellular
[2] = Toxicity in C57Bl/6 mouse assessed as effect on amylase level at 50 mg/kg, ip for 14 days (reference value: 1027 U/L); format: organism-based; conditions: in vivo, 336 h, time 14 day
[3] = biological target: T1, Dual specificity mitogen-activated protein kinase kinase 6 (Homo sapiens) (UniProt P52564); test: Inhibition of MAP2K6 in human HeLa cells lysate at 50 uM pre incubated for 15 mins followed by ADP acyl phosphate probe addition and measured after 10 mins by LC-MS/MS analysis relative to control; format: subcellular; conditions: time 25.0 min
T1 sequence (whole entry): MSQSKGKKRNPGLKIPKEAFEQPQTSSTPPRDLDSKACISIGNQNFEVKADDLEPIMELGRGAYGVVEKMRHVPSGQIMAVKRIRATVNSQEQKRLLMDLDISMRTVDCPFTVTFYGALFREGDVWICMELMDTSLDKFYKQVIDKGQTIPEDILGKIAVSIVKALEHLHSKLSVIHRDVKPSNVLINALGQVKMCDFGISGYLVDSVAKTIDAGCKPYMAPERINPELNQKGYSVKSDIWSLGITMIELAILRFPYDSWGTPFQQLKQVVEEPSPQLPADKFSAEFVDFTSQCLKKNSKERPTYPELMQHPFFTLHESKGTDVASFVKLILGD

[4] = Inhibition of MSK1/2 domain 1 in human HeLa cells lysate at 50 uM pre incubated for 15 mins followed by ATP acyl phosphate probe addition and measured after 10 mins by LC-MS/MS analysis relative to control; conditions: 25 min, condition cancer
[5] = biological target: Ephrin type-B receptor 4 (Homo sapiens) (UniProt P54760); test: Inhibition of EphB4 in human HeLa cells lysate at 2 uM pre incubated for 15 mins followed by ATP acyl phosphate probe addition and measured after 10 mins by LC-MS/MS analysis relative to control; format: subcellular; conditions: time 25.0 min
Ephrin type-B receptor 4 (Homo sapiens), sequence (P54760 whole entry): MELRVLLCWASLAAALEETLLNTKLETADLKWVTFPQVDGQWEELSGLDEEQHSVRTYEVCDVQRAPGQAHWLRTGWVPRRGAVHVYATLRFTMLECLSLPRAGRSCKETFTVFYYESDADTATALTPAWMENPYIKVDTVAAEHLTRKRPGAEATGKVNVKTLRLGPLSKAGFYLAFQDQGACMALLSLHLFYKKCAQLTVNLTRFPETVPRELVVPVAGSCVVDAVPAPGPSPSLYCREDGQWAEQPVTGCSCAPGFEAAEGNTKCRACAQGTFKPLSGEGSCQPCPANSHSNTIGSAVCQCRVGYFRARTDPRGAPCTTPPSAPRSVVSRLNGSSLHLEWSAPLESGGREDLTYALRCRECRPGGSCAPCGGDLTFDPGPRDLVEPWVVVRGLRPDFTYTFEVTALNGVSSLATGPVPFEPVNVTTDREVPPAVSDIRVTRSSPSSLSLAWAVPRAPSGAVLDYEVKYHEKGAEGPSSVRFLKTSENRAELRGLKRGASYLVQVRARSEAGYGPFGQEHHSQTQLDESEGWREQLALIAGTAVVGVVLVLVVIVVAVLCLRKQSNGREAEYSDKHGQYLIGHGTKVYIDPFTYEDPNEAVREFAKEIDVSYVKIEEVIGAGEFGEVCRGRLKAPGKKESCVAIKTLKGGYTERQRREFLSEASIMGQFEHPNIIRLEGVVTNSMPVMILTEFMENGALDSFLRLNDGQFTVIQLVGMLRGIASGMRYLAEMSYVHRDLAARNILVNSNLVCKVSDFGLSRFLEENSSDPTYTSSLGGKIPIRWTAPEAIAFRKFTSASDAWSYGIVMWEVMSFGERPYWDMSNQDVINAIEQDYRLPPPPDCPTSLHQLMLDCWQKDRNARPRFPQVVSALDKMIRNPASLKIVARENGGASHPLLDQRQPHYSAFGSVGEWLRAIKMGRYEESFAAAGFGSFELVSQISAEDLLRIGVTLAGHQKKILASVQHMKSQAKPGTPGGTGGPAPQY

[6] = biological target: Tyrosine-protein kinase Fyn (Homo sapiens, UniProt P06241); test: Inhibition of FYN in human HeLa cells lysate at 10 uM pre incubated for 15 mins followed by ADP acyl phosphate probe addition and measured after 10 mins by LC-MS/MS analysis relative to control; format: subcellular; conditions: time 25.0 min
Lewis lung carcinoma = test: Antitumor activity against mouse LL2 cells allografted in C57Bl/6 mouse assessed as reduction tumor growth at 50 mg/kg, ip administered on day 10 post implantation measured after 17 days; format: functional, organism-based; conditions: time 7.0 day
Outline: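 LL/2 cells (1×10^6, in DMEM) were injected s.c. into the right flank of 6-week-old C57Bl/6 mice on day 0. Dosing was 50 mg/kg i.p. twice daily, starting on day 1, 7 or 10 and continuing to day 17; controls received carrier. 6 mice per treated group. Tumors were measured every 2–3 days.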

[7] = biological target: Serine/threonine-protein kinase Nek7 (Homo sapiens, UniProt Q8TDX7); test: Inhibition of NEK7 in human HeLa cells lysate pre incubated for 15 mins followed by ADP acyl phosphate probe addition and measured after 10 mins by LC-MS/MS analysis; format: subcellular
Serine/threonine-protein kinase Nek7, sequence (Q8TDX7 whole entry): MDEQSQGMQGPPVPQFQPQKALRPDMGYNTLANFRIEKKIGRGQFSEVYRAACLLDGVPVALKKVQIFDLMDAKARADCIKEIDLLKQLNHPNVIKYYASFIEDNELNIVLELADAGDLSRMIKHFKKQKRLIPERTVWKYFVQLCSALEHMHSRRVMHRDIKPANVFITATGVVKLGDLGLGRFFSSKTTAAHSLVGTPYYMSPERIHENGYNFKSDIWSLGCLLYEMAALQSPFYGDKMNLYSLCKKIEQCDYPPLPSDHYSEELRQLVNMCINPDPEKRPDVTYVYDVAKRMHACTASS

[8] = biological target: Interferon-induced, double-stranded RNA-activated protein kinase (Homo sapiens, UniProt P19525); test: Inhibition of PKR in human HeLa cells lysate at 2 uM pre incubated for 15 mins followed by ATP acyl phosphate probe addition and measured after 10 mins by LC-MS/MS analysis relative to control; format: subcellular; conditions: time 25.0 min
Interferon-induced, double-stranded RNA-activated protein kinase, sequence (P19525 whole entry): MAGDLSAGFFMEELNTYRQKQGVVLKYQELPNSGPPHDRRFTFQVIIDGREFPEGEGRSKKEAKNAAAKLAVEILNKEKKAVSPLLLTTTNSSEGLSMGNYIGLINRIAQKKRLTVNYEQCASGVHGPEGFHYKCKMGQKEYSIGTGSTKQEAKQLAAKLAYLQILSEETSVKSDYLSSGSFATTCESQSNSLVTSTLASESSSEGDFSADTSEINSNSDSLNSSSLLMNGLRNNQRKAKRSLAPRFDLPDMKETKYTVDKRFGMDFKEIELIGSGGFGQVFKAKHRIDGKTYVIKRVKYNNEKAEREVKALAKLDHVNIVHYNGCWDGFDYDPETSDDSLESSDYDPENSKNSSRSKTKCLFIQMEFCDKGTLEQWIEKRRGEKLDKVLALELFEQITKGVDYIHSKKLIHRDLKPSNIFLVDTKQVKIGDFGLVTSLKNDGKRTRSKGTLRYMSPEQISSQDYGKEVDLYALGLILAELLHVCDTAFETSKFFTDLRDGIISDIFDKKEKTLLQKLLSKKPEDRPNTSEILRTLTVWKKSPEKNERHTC

[9] = biological target: MAP/microtubule affinity-regulating kinase 3 (Homo sapiens, UniProt P27448); test: Inhibition of MARK3 in human HeLa cells lysate pre incubated for 15 mins followed by ATP acyl phosphate probe addition and measured after 10 mins by LC-MS/MS analysis; format: subcellular
MAP/microtubule affinity-regulating kinase 3, sequence (P27448 whole entry): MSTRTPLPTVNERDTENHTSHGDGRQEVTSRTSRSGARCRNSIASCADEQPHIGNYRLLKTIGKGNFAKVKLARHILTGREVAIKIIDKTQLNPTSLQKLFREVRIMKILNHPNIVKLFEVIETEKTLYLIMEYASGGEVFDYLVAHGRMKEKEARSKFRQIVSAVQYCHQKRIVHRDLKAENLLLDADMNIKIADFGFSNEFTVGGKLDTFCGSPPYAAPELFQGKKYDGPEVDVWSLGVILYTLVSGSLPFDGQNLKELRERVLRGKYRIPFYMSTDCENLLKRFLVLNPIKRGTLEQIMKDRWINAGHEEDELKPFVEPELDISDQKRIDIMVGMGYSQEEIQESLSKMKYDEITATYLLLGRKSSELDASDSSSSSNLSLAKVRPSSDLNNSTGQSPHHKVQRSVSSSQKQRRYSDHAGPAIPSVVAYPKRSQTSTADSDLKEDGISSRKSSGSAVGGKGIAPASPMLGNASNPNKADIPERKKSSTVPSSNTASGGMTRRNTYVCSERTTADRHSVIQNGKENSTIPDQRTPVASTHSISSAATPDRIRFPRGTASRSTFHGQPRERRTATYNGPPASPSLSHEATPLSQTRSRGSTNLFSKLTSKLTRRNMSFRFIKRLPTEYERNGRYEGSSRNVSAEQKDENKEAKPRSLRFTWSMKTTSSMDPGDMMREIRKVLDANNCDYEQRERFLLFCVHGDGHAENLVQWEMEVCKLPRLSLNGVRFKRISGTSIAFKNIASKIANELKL

[10] = biological target: Calcium/calmodulin-dependent protein kinase type 1D (Homo sapiens, UniProt Q8IU85); test: Inhibition of CAMK1d in human HeLa cells lysate at 2 uM pre incubated for 15 mins followed by ADP acyl phosphate probe addition and measured after 10 mins by LC-MS/MS analysis relative to control; format: subcellular; conditions: time 25.0 min
Calcium/calmodulin-dependent protein kinase type 1D, sequence (Q8IU85 whole entry, looked up, the tested form may be a part): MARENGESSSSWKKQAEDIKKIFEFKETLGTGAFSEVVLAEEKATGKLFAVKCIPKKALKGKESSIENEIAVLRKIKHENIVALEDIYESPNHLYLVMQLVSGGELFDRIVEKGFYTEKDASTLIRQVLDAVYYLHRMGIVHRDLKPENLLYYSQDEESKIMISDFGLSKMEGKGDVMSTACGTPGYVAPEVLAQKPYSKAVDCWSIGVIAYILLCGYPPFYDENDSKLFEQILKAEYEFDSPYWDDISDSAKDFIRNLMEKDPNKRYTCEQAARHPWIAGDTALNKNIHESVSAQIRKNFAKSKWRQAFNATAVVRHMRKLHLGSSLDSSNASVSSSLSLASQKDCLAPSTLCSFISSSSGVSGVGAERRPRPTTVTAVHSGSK
Outline: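 KiNativ-type profiling in HeLa lysate (5 mg/mL total protein). Lysate preincubated 15 min with inhibitor at 50, 10, 2, 0.8 or 0 μM, then ATP or ADP acylphosphate probe added (5 μM final) for 10 min. Reaction stopped with urea and analysed by targeted MS, using up to four fragment ions per kinase peptide-probe conjugate. % inhibition calculated against untreated lysate. Duplicate reactions.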

[11] = biological target: STE20-related kinase adapter protein beta (Homo sapiens, UniProt Q9C0K7); test: Inhibition of ALS2CR2 in human HeLa cells lysate pre incubated for 15 mins followed by ADP acyl phosphate probe addition and measured after 10 mins by LC-MS/MS analysis; format: subcellular
STE20-related kinase adapter protein beta, sequence (Q9C0K7 whole entry, the tested form may be a part): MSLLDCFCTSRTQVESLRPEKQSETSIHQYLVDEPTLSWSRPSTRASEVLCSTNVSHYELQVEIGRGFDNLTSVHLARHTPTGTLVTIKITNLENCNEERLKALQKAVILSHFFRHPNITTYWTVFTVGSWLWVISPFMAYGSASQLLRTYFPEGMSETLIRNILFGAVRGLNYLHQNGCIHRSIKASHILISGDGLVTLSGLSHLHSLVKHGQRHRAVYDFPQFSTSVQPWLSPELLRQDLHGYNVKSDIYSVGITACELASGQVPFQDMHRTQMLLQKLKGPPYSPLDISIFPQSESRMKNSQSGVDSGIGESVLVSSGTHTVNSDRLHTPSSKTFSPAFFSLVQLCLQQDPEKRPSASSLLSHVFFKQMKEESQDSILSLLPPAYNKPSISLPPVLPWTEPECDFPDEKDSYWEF
Outline: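 HeLa cell lysates (5 mg/mL total protein) were preincubated with inhibitor at 0, 0.8, 2, 10 or 50 μM for 15 min. ATP or ADP acylphosphate probe was then added (5 μM final) for 10 min, and reactions were stopped with urea. Up to four fragment ions per kinase probe-peptide were quantified by targeted MS. % inhibition was taken relative to untreated lysate. Run in duplicate.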

[12] = biological target: ALK tyrosine kinase receptor (Homo sapiens) (UniProt Q9UM73); test: Inhibition of ALK (unknown origin) assessed as remaining activity at 10 uM by ATP-competition binding assay relative to control
[13] = biological target: Hepatocyte growth factor receptor (Homo sapiens, UniProt P08581); test: Inhibition of MET in human HeLa cells lysate at 2 uM pre incubated for 15 mins followed by ATP acyl phosphate probe addition and measured after 10 mins by LC-MS/MS analysis relative to control; format: subcellular; conditions: time 25.0 min
[14] = biological target: Mitogen-activated protein kinase 14 (Homo sapiens, UniProt Q16539); test: Inhibition of P38alpha interaction site in human HeLa cells lysate at 50 uM pre incubated for 15 mins followed by ATP acyl phosphate probe addition and measured after 10 mins by LC-MS/MS analysis relative to control; format: subcellular; conditions: time 25.0 min
Mitogen-activated protein kinase 14, sequence (Q16539 whole entry): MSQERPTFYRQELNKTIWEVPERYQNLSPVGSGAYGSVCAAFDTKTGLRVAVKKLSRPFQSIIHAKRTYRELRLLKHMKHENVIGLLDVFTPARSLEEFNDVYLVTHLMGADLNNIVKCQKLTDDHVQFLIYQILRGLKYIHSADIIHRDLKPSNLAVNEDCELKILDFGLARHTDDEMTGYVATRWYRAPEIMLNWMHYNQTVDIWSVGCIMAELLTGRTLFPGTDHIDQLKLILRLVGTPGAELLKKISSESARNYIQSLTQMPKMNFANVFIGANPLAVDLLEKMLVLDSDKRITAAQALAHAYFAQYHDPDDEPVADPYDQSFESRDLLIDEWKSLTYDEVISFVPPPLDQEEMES

[15] = biological target: STE20-like serine/threonine-protein kinase (Homo sapiens, UniProt Q9H2G2); test: Inhibition of SLK in human HeLa cells lysate pre incubated for 15 mins followed by ATP acyl phosphate probe addition and measured after 10 mins by LC-MS/MS analysis; format: subcellular
[16] = biological target: Dual specificity mitogen-activated protein kinase kinase 1 (Homo sapiens, UniProt Q02750); test: Inhibition of MAP2K1 in human HeLa cells lysate pre incubated for 15 mins followed by ATP acyl phosphate probe addition and measured after 10 mins by LC-MS/MS analysis; format: subcellular
Dual specificity mitogen-activated protein kinase kinase 1, sequence (Q02750 whole entry): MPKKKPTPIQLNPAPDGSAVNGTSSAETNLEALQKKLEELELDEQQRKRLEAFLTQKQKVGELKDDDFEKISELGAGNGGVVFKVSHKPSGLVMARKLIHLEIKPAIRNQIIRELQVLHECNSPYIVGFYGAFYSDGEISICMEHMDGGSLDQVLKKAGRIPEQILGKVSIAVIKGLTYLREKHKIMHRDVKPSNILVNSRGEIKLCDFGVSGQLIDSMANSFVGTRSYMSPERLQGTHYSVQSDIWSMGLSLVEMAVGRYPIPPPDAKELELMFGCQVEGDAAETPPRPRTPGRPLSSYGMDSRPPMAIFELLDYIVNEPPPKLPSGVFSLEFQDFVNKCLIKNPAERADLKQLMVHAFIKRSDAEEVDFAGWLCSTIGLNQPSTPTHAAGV

[17] = Inhibition of NEK6/7 in human HeLa cells lysate pre incubated for 15 mins followed by ATP acyl phosphate probe addition and measured after 10 mins by LC-MS/MS analysis; format: subcellular

Mitogen-activated protein kinase kinase kinase 20, sequence (Q9NYL2 whole entry): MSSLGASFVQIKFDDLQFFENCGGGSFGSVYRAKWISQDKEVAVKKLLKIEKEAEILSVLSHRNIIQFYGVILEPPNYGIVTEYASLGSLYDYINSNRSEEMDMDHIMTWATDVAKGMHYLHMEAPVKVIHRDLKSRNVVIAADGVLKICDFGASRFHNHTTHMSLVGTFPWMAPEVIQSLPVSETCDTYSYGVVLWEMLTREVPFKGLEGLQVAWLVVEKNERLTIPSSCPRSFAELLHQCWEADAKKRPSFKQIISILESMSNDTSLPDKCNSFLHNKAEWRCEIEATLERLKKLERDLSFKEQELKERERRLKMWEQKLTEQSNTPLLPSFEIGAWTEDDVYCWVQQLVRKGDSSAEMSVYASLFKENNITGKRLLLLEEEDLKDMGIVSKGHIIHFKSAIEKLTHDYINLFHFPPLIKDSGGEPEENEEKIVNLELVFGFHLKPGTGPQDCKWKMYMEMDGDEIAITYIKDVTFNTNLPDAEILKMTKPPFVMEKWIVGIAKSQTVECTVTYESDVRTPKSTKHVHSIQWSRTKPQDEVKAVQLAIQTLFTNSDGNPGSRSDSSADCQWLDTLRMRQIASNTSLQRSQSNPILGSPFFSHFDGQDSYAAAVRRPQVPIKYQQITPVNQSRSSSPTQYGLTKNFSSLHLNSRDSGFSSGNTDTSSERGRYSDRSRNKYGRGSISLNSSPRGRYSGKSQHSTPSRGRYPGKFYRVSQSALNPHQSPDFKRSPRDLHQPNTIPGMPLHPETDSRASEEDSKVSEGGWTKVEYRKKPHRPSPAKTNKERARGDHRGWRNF

## CCOc1cc(N2CCC(O)CC2)ccc1Nc1ncc2c(n1)N(C)c1ccccc1C(=O)N2C
[1]
  IC50: > 50 µM
[2]
  Activity: 664 U/L
[3]
  inhibition: 9.1%
[4]
  inhibition at 50 µM: -21.5%
[5]
  inhibition: -5.4%
[6]
  inhibition: 11.9%
Lewis lung carcinoma
  Activity: Active
[7]
  IC50: > 50 µM
[8]
  inhibition: -2.6%
[9]
  IC50: > 50 µM
[10]
  inhibition: 4.7%
[11]
  IC50: > 50 µM
[12]
  Activity: 29%
[13]
  inhibition: 38%
[14]
  inhibition: -2.5%
[15]
  IC50: > 50 µM
[16]
  IC50: > 50 µM
[17]
  IC50: > 50 µM

— ChEMBL document CHEMBL5661979, “Pharmacological inhibition of BMK1 suppresses tumor growth through promyelocytic leukemia protein” (Cancer Cell, 2010)
